Calls of active or inactive are those of the source. The rule behind the calls is not given here.

Consider two substances from ChEMBL document CHEMBL5316289, “Structure-Based Rational Design of Small α-Helical Peptides with Broad-Spectrum Activity against Multidrug-Resistant Pathogens” (J Med Chem, 2023).

Experiment [1] relates to Cell membrane. The experiment can be described thus: Disruption of cell membrane in Escherichia coli ATCC BAA-2452 assessed as cell membrane perturbation measured after 1 hrs by PI and DAPI double staining based fluorescence microscopic analysis. The experiment is classed as subcellular. The method in brief:
(§1)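 Mid-log E. coli ATCC BAA-2452 was washed three times in PBS (10 mM, pH 7.3). Cells at 10^7 CFU/mL were exposed to agent at MIC or 4× MIC for 1 h, then pelleted at 3000g and washed. Staining was PI for 15 min, then DAPI for 15 min, both at 37 °C in the dark. Untreated cells were processed alike. Imaged by fluorescence microscopy with 60× oil objective.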

Experiment [2] deals with Staphylococcus aureus. The experiment can be described thus: Bactericidal activity against methicillin resistant Staphylococcus aureus ATCC BAA 1556 assessed as inhibition of bacterial growth at 4 times of MIC incubated for 4 hrs by Time kill assay. Type of experiment: functional. The method, boiled down:
(§2)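 Aliquots taken every 30 min for 4 h and plated on agar for viable colony counts. Two independent experiments in triplicate.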

The test system of experiment [3] is Staphylococcus aureus. The experiment can be described thus: Antibacterial activity against methicillin resistant Staphylococcus aureus ATCC BAA 1556 assessed as fold increase in MIC incubated for 24 hrs in presence of Na+ ions by CLSI based broth microdilution method. The experiment is classed as functional. The method, boiled down:
(§3)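 CLSI broth microdilution. Overnight cultures diluted in cation-adjusted Mueller Hinton broth to 10^6 CFU/mL, mixed 1:1 with 2-fold serial peptide dilutions, 24 h at 37 °C. […] MIC is the lowest concentration inhibiting growth. Three independent assays in triplicate.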

Experiment [4] relates to Escherichia coli. The experiment can be described thus: Antibacterial activity against Escherichia coli ATCC 25922 assessed as fold increase in MIC incubated for 24 hrs in presence of Mg2+ ions by CLSI based broth microdilution method. The experiment is classed as functional. The method, boiled down: (§4)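 E. coli MICs by CLSI broth microdilution in cation-adjusted Mueller Hinton broth. […] Inoculum was 10^6 CFU/mL with 2-fold serial peptide dilutions, incubated 24 h at 37 °C. MIC is the lowest concentration inhibiting growth. Three independent assays, each in triplicate.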

Experiment [5] relates to Cell membrane. Nature of the experiment: Induction of membrane disruption in bacterial inner membrane mimic DOPC/DOPG (7:3) large unilamellar vesicles assessed as induction of dye leakage measured upto 100 mins by calcein dye based analysis. Type of experiment: subcellular. To be noted: dose 5-50 µg/ml. The method, boiled down: (§5)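 LUVs loaded with calcein: DOPC/DOPG 7:3 w/w (bacterial mimic) or DOPC/cholesterol 10:1 w/w (mammalian mimic). Mixed 1:1 by volume with peptide at 5, 10, 20, 30 or 50 μg/mL. Fluorescence (ex 490/em 520 nm) read every 10 min for 100 min. Leakage expressed relative to 10% Triton X-100 lysis (100%), after subtracting liposome background. Triplicate.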

Experiment [6] relates to HEK293. Nature of the experiment: Antiproliferative activity human HEK293 cells assessed as reduction in cell viability at 250 ug/ml incubated for 24 hrs by MTS assay. The experiment is classed as functional. To be noted: dose 250 µg/ml. The method, boiled down:
(§6)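 Cells seeded at 10,000 per well 24 h before treatment. Media: MRC-5 and HEK293 in DMEM with 10% FBS; HepaRG in William's E with GlutaMAX; HEKa in Dermal Cell Basal medium plus keratinocyte growth kit. Peptide at 10–250 μg/mL in triplicate for 24 h, 37 °C, 5% CO2. MTS added for 2 h, then A490 read. Survival is blank-corrected OD as % of untreated control.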

The test system of experiment [7] is Escherichia coli. The experiment can be described thus: Antibacterial activity against Escherichia coli ATCC 25922 assessed as fold increase in MIC incubated for 24 hrs in presence of K+ ions by CLSI based broth microdilution method. Type of experiment: functional. The method in brief: as §4
The nature of experiment [8]: Antiproliferative activity human HEKa cells assessed as reduction in cell viability at 50 ug/ml incubated for 24 hrs by MTS assay. Type of experiment: functional. To be noted: dose 50 µg/ml. The method in brief: as §6
Experiment [9] relates to HepaRG. The experiment can be described thus: Antiproliferative activity human HepaRG cells assessed as reduction in cell viability at 250 ug/ml incubated for 24 hrs by MTS assay. The experiment is classed as functional. Conditions: dose 250 µg/ml. The method, boiled down: as §6
For experiment [10], the system named is Cell membrane. Nature of the experiment: Disruption of cell membrane in methicillin resistant Staphylococcus aureus ATCC BAA 1556 assessed as increase in PI fluorescence intensity at 4 times of MIC measured after 1 hrs by PI staining based flow cytometric analysis. The method, boiled down: (§7)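 Mid-log cells grown in Mueller Hinton broth, washed in 10 mM Tris pH 7.4, 10^7 CFU/mL, treated at MIC and 4× MIC for 1 h. Pelleted, washed, PI-stained for 15 min at 37 °C in the dark, then counted by flow cytometry for % PI-positive cells. PBS-treated cells as negative control, 10% Triton X-100 as positive control. Run in triplicate; two-tailed unpaired t-test.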

For experiment [11], the system named is Cell membrane. Nature of the experiment: Disruption of cell membrane in Escherichia coli ATCC BAA-2452 assessed as cell membrane perturbation at 4 times of MIC measured after 1 hrs by PI and DAPI double staining based fluorescence microscopic analysis. The method, boiled down: as §1
Experiment [12] deals with Cell membrane. The experiment can be described thus: Disruption of cell membrane in methicillin resistant Staphylococcus aureus ATCC BAA 1556 assessed as increase in PI fluorescence intensity measured after 1 hrs by PI staining based flow cytometric analysis. Type of experiment: subcellular. The method, boiled down: as §7
For experiment [13], the system named is HEK293. The experiment can be described thus: Antiproliferative activity human HEK293 cells assessed as reduction in cell viability at 50 ug/ml incubated for 24 hrs by MTS assay. The experiment is classed as functional. To be noted: dose 50 µg/ml. The method in brief: as §6
Experiment [14] relates to Escherichia coli. The experiment can be described thus: Antibacterial activity against Escherichia coli ATCC 25922 assessed as fold increase in MIC incubated for 24 hrs in presence of NH4+ ions by CLSI based broth microdilution method. The experiment is classed as functional. The method in brief: as §4
Experiment [15] relates to Staphylococcus aureus. Nature of the experiment: Bactericidal activity against methicillin resistant Staphylococcus aureus ATCC BAA 1556 assessed as inhibition of bacterial growth at MIC incubated for 4 hrs by Time kill assay. Type of experiment: functional. The method in brief: as §2
Experiment [16] has as its system Escherichia coli. The experiment can be described thus: Antibacterial activity against Escherichia coli ATCC 25922 assessed as fold increase in MIC incubated for 24 hrs in presence of Na+ ions by CLSI based broth microdilution method. Type of experiment: functional. The method in brief: as §4
For experiment [17], the system named is Staphylococcus aureus. Nature of the experiment: Antibacterial activity against methicillin resistant Staphylococcus aureus ATCC BAA 1556 assessed as fold increase in MIC incubated for 24 hrs in presence of Mg2+ ions by CLSI based broth microdilution method. Type of experiment: functional. The method, boiled down:
as §3

In experiment [18] the test system is Escherichia coli. The experiment can be described thus: Bactericidal activity against […] Escherichia coli ATCC BAA 2452 assessed as inhibition of bacterial growth at MIC to 4 times of MIC by Time kill assay. Type of experiment: functional, organism-based. Conditions: time 4.0 hrs, TDE = time-dependent effect. The method, boiled down: as §2

For experiment [19], the system named is Cell membrane. The experiment can be described thus: Disruption of cell membrane in methicillin resistant Staphylococcus aureus ATCC BAA 1556 assessed as cell membrane perturbation measured after 1 hrs by DAPI and PI double staining based fluorescence microscopic analysis. Type of experiment: subcellular. The method, boiled down: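 Mid-log cells washed in PBS (10 mM, pH 7.3), 10^7 CFU/mL, treated at MIC and 4× MIC for 1 h. Pelleted and washed, then stained with PI for 15 min at 37 °C in the dark, then DAPI for 15 min at 37 °C in the dark. Untreated controls. Imaged by fluorescence microscopy, 60× oil objective.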

Experiment [20] concerns Cell membrane. Nature of the experiment: Induction of membrane disruption in bacterial inner membrane mimic DOPC/DOPG (7:3) large unilamellar vesicles assessed as induction of dye leakage at 5 ug/ml measured after 100 mins by calcein dye based analysis. The experiment is classed as subcellular. To be noted: dose 5.0 µg/ml. The method, boiled down: as §5
The subject of experiment [21] is Staphylococcus aureus. Nature of the experiment: Bactericidal activity against methicillin resistant Staphylococcus aureus ATCC BAA 1556 assessed as inhibition of bacterial growth at MIC to 4 times of MIC by Time kill assay. Type of experiment: functional, organism-based. To be noted: time 4.0 hrs, TDE = time-dependent effect. The method in brief:
as §2

Experiment [22] deals with MRC5. Nature of the experiment: Antiproliferative activity human MRC5 cells assessed as reduction in cell viability at 50 ug/ml incubated for 24 hrs by MTS assay. The experiment is classed as functional. Conditions: dose 50 µg/ml. The method, boiled down:
as §6

For H-KWLKKWLKWWKK-NH2, the Activity entry in [1] was “Dose-Dependent Effect”; in experiment [5], “Dose-Dependent Effect”; in [6], above 60%; in experiment [8] it was above 75%; in [9], above 60%; in experiment [10], 75%. The Activity entry was “Dose-Dependent Effect” in experiment [12]; above 75% in [13]; “Dose-Dependent Effect” in experiment [19]; 30% in [20]; above 75% in experiment [22]. Further, the “inhibition (INH)” value in experiment [2] was found to be 100%; in experiment [15], 75%. Further, the “fold change (FC)” value in experiment [3], in experiment [4], in experiment [7], in experiment [14], in [16] and in [17] was 2 in each case. Moreover, in [11], the result was Active. Also, the inhibition result in experiment [18] and in [21] was “Tde” each time.

H-RWLRRWLRWWRR-NH2: the Activity entry in experiment [1] is “Dose-Dependent Effect”; in experiment [5], “Dose-Dependent Effect”; in experiment [6], below 30%; in experiment [8], below 60%; in experiment [9], below 30%; in experiment [10], 75%. Also, the Activity entry in [12] is “Dose-Dependent Effect”; in experiment [13], below 60%; in experiment [19], “Dose-Dependent Effect”; in experiment [20], 30%; in experiment [22], below 60%. Besides, the “inhibition (INH)” value in experiment [2] is reported as 100%; in experiment [15] it was 75%. Further, the “fold change (FC)” value in experiment [3], in experiment [4], in experiment [7], in [14], in [16] and in experiment [17] was 2 each time. Besides, the outcome in [11] was Active. Moreover, the inhibition entry in [18] and in [21] was “Tde” each time.
